Bioassay records from PubChem.
PREPL inhibitor – PREPL enzyme inhibitors, primary screen, biochemical, fluorescence polarization. recombinant PREPL, fluorescence polarization activity-based probe. inhibition, % at 5.96 µM. 0.68% of 320,000 active. AID 2751, 2010; in the data active = inhibition above about 43%;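 also: 0% = enzyme with DMSO and 100% = wells lacking enzyme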
MC4R ag barr – MC4R agonists recruiting beta-arrestin, primary screen, cell-based, luminescence, agonist arm of biased-ligand search | 0.98% of 360,000 active | Melanocortin receptor 4 (Homo sapiens), P32245 | AID 540308, 2011 | U2OS MC4R beta-arrestin complementation; percent of melanotan II response, DMSO zero | activation, % at 8.9 µM;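 active = activation above a per-plate cutoff, the mean activation of sample wells on that plate plus 3 SD, cut at about 8% in these data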
NTR1 ag – agonists of human NTR1, primary screen, imaging, U2OS cells, beta-arrestin-GFP, high content; Neurotensin receptor type 1 (Homo sapiens), P30989; NTR1-U2OS beta-arrestin-GFP spot imaging, agonist mode; activation, % at 20 µM; 0.17% of 330,000 active;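 active = activation at or above 40% of the spot to cytoplasm intensity ratio, with at least 20 cells analyzed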;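 also: 0% = DMSO without peptide and 100% = 100 nM NTR1 peptide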
Target sequence (P30989 whole entry, looked up): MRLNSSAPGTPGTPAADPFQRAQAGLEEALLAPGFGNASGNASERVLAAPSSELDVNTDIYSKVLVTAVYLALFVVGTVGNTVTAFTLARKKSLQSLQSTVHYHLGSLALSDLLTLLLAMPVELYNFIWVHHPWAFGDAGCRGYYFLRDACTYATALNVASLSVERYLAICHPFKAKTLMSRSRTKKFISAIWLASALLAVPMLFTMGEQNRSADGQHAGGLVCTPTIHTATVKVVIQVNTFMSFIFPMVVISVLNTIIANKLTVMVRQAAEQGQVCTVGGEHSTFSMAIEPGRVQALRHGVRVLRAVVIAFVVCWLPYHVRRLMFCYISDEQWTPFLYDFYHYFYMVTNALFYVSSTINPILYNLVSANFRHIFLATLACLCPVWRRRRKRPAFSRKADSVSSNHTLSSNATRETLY
m5-HT2A agonist – mouse Htr2a agonists via beta-arrestin recruitment, primary screen, cell-based, luminescence | CHO-K1 mHTR2A beta-arrestin complementation; percent of 30 µM serotonin response | AID 624169, 2012 | activation, % at 7.6 µM | 0.66% of 360,000 active;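 active = activation above a run cutoff, the mean activation of all tested compounds plus 3 SD, cut at about 14% in these data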;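 also: 0% = plate median of compound wells and 100% = 30 µM serotonin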
MC4R antag cAMP – MC4R antagonists of cAMP signaling, primary screen, cell-based, TR-FRET, antagonist arm of biased-ligand search; Melanocortin receptor 4 (Homo sapiens), P32245; MC4R-expressing cells, MTII-stimulated cAMP, LANCE TR-FRET; inhibition, % at 6.5 µM; 0.48% of 360,000 active; AID 540295, 2011;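 active = inhibition above its plate's cutoff, the mean of tested wells on that plate plus 3 SD, cut at about 29% in these data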;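 also: 0% = Melanotan II alone and 100% = Melanotan II plus saturating MCL0020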
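System – human MC4R-expressing U2OS cells · Also added – Melanotan II · Dosing – one concentration, 6.5 µM nominal · Timing – 30-min compound, 1-h challenge, 1-h detection, room temperature · Measured by – Eu-cAMP/anti-cAMP TR-FRET, emission 671 nm · Replicates – singlicate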
Lipid droplet – inhibitors of hepatocyte lipid droplet formation, primary screen, imaging, high-throughput imaging, BODIPY stain; AML12 mouse hepatocytes, oleate lipid droplets; inhibition, % at 6.5 µM; 0.4% of 240,000 active; AID 1656, 2009;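 active = lipid droplet intensity inhibited by at least 50%, with more than 500 cells counted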
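Assay system: AML12 hepatocytes (mouse) / Also added: 100 µM oleic acid challenge / Times: overnight treatment with compound plus oleate / Detection: high-content imaging of BODIPY-stained droplets and DAPI nuclei / Evaluation: % inhibition of lipid droplet signal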
cAMP nonselect – nonselective cAMP signaling inhibitors, parental cells, counter-screen for MC4R biased antagonist project, cell-based, TR-FRET, U2OS, forskolin, triplicate; shares compounds with MC4R antag cAMP; LANCE TR-FRET; inhibition, % at 6.5 µM; 26% of 1,600 active; AID 602193, 2012;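 active = mean inhibition over triplicates above the low-control well mean plus 3 SD, set per campaign, cut at about 13% in these data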;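 also: signal is single emission at 671 nm which falls as cellular cAMP rises; 0% = forskolin-stimulated wells and 100% = buffer without forskolin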
MC4R cAMP antag – MC4R cAMP antagonists, retest, confirmation, cell-based, TR-FRET; shares compounds with MC4R antag cAMP; MC4R-expressing cells, MTII-stimulated cAMP; inhibition, % at 6.5 µM; 27% of 1,600 active; AID 602195, 2012; in the data active = inhibition above about 29%;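 also: 0% = agonist stimulated wells alone and 100% = agonist stimulated wells plus saturating reference antagonist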
An asterisk follows results filed as active; . = not tested or not shown. Only some compounds are listed: those with a hit (about 2.7% of all), similar ones and a draw of the others.

SMILES | PREPL inhibitor | MC4R ag barr | NTR1 ag | m5-HT2A agonist | MC4R antag cAMP | Lipid droplet | cAMP nonselect | MC4R cAMP antag
O=S(=O)(NCC(O)c1ccccc1)c1cc(Cl)sc1Cl (configuration not stated) | -6 | -3 | 0 | 4 | 1 | -11 | . | .
O=C(Nc1cc(C(F)(F)F)ccc1N1CCOCC1)c1c(F)c(F)c(F)c(F)c1F | 8 | -1 | -2 | 8 | 30* | -1 | 16* | 46*
Cc1ccc(OC(=O)c2sc(Cl)nc2C)cc1C | -1 | 0 | 16 | -3 | 36* | -8 | 16* | 37*
CCOc1ccc(CC(=O)NNC(=S)NCCc2ccccc2)cc1 | -2 | -1 | 1 | 1 | 15 | 12 | . | .
COc1ccc(/C=C/C(=O)Nc2cc(C)on2)cc1 | 5 | -1 | -1 | -4 | -3 | 1 | . | .
CN(NS(=O)(=O)c1ccc(Br)cc1)c1nc(C(F)(F)F)nc2ccccc12 | 9 | 0 | 3 | 7 | 32* | -4 | 1 | -1
COc1ccc(CC(N)c2csc(NC(=O)c3ccc(OC)cc3)n2)cc1 (configuration not stated) | . | 0 | . | 6 | -1 | . | . | .
CC(=O)CSc1nc(-c2cccs2)c(C#N)c(=O)[nH]1 | . | 1 | 0 | 3 | 46* | 7 | 36* | 60*
Cc1nnc(Nc2ccc(S(N)(=O)=O)cc2)c2ccccc12 | 5 | 0 | -1 | 9 | -1 | 0 | . | .
COc1ccc(C(=O)NC(=S)Nc2ccc(Cl)c(C(=O)O)c2)cc1 | -3 | 0 | -1 | 4 | 30* | -1 | -5 | -18
CCCC(=O)N1CCN(c2nc3ccccc3s2)CC1 | 2 | 3 | 2 | 3 | 1 | -6 | . | .
CCN(c1ccc(OCC(=O)OCC(=O)c2c(N)n(C)c(=O)n(C)c2=O)cc1)S(=O)(=O)c1ccccc1 | -3 | -2 | 5 | -1 | 42* | 6 | 9 | 19
CCCn1c(C(C)Nc2nc(-c3cccc(Br)c3)cs2)nc2ccccc21 (configuration not stated) | 23 | 0 | 8 | -4 | 6 | -2 | . | .
O=C(NCc1cccnc1)/C(=C\c1ccc(-c2cccc(Cl)c2)o1)S(=O)(=O)c1ccccc1 | -3 | 0 | . | -2 | 23 | -1 | . | .
Clc1ccc(-c2nnc3n2CCCCS3)cc1 | 6 | 1 | -1 | 2 | 35* | 32 | -2 | -7
N#Cc1ccsc1NC(=O)c1ccc(Cl)c([N+](=O)[O-])c1 | 23 | -1 | 4 | -4 | 36* | -28 | 10 | 11
COc1ccccc1N(C(C)=O)C1=C(Cl)C(=O)c2ccccc2C1=O | . | -4 | . | 1 | 98* | . | 50* | 13
C=CCc1ccccc1OCC(O)CN1CCOCC1 (configuration not stated) | -1 | 0 | 2 | -5 | 10 | . | . | .
COc1ccccc1NS(=O)(=O)c1cccc(NC(=O)c2cc3ccccc3oc2=O)c1 | 2 | 7 | 0 | 0 | 29* | . | -5 | -11
CCN(CC)c1ncnc2c1ncn2[C@H]1CN(Cc2ccncc2)C[C@@H](CO)O1 | . | 0 | . | -4 | 3 | . | . | .
Cc1[nH]n(-c2ccccc2)c(=O)c1C=NC1CCCCCC1 | 0 | 0 | -1 | -2 | 34* | 5 | 7 | 8
CC1(c2ccccc2)NC(=O)N(N)C1=O (configuration not stated) | 5 | -1 | -1 | 3 | -5 | -28 | . | .
O=C(COC(=O)c1ccc[nH]c1=O)NCCCc1ccccc1 | 0 | -1 | -1 | 1 | -6 | . | . | .
Cc1ccc(-c2nn(-c3ccccc3)cc2C=C2C(=O)CC(C)(C)CC2=O)cc1 | 11 | 2 | 46* | 0 | 31* | -5 | 18* | 23
COC(=O)c1sc(N2C(=O)C(O)=C(C(=O)c3ccc(C)o3)C2c2ccc(F)cc2)nc1C (configuration not stated) | -7 | 1 | 0 | -4 | 33* | -8 | 17* | 22
SMILES | PREPL inhibitor | MC4R ag barr | NTR1 ag | m5-HT2A agonist | MC4R antag cAMP | Lipid droplet | cAMP nonselect | MC4R cAMP antag
COc1ccccc1NC(=O)c1ccc(NC(=O)CN2C(=O)CN(C)C2=O)cc1 | -7 | -2 | 0 | 3 | -5 | 23 | . | .
CC(=O)c1cccc(CN2CCN(C3CCCC3)C(CCO)C2)c1 (configuration not stated) | 3 | 0 | 0 | -7 | 29* | -19 | 0 | 4
Cc1cccc2c1NC(=O)/C2=C\C(=O)c1cccs1 | 2 | -1 | 28 | -5 | 30* | 6 | 3 | 4
COc1ccc(/C=N/Nc2cc(C)nc(NS(=O)(=O)c3ccc(C)cc3)n2)cc1 | 5 | -2 | 2 | 7 | 32* | -3 | 2 | 21
O=C(CSc1ncnc2ccccc12)Nc1ccc2c(c1)OCCO2 | 2 | -3 | 0 | -3 | 4 | 15 | . | .
CCOC(=O)C(C(=O)Nc1ccccn1)C1CCCCC1 (configuration not stated) | 3 | 1 | 1 | -9 | 10 | 5 | . | .
CCN(CC(=O)Nc1ccccc1C(F)(F)F)C(=O)CN1C(=O)NC(C)(c2ccc3ccccc3c2)C1=O (configuration not stated) | . | 0 | . | 3 | 8 | . | . | .
CSCCC(NC(=O)c1ccc(Cl)cc1)C(=O)OCC(=O)Nc1cc(Cl)ccc1C#N (configuration not stated) | -21 | 3 | 1 | -1 | 32* | 2 | 13* | 29*
CSCCC(NC(=O)c1ccc([N+](=O)[O-])cc1Cl)C(=O)OCC(=O)NCCCc1ccccc1 (configuration not stated) | 8 | 7 | 3 | -3 | 37* | -1 | 16* | 37*
C=C1C(=O)C23C(O)C1CCC2C12CCCC(C)(COC(C)=O)C1C(O)C3(O)OC2 (configuration not stated) | . | -2 | . | -9 | 31* | . | 8 | -13
COc1ccc(CN2CC(C(=O)NCCc3ccccc3)CC2=O)cc1 (configuration not stated) | -10 | -3 | 0 | 2 | 4 | . | . | .
O=C(Nc1nnc(-c2ccccc2)s1)c1cc(S(=O)(=O)N2CCOCC2)c(Cl)cc1Cl | -8 | -2 | 2 | 2 | 32* | -4 | 11 | 26
